# Source: PubChem BioAssay
# This is a sample that favours compounds with a hit; in the whole collection about 4% have one here.
# Measles CPE = protection of cells from measles virus; Measles virus-infected cells, CPE protection, absorbance; protection (pct of control), % at 4 µM; hit rate 1.5% among 140,000; in the data active = protection mostly above about 24%, no sharp cut-off; inactive = mostly below about 26%
# BB579 growth dn = chemicals that inhibit yeast BB579 growth in restrictive medium (lifespan-shortening candidates). inhibition, % at 10 µM. hit rate 0.51% among 140,000. S. cerevisiae BB579 growth, OD615, 48 h;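 active = inhibition above a set limit, 3 SD over the mean compound inhibition, cut at about 44% in these data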
#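 controls = amphotericin B 10 µg/mL, positive | assay system = DeaD yeast strain BB579 | schedule = 48 h compound exposure at 30 °C after 4 h preincubation | detection = OD615 turbidity measurement | medium = restrictive CSMM-D medium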
# INS promoter inh = TRM-6 insulin promoter activity inhibition | inhibition, % at 2 µM | hit rate 0.9% among 130,000 | TRM-6 cells (human fetal islet line), insulin promoter-eGFP reporter, imaging; reporter expression induced with tamoxifen | AID 1273;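 active = inhibition above the mean plus 3 SD, with well images judged a real hit on visual review, cut at about 60% in these data, passing the limit was not always enough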
# MDM2 E3 inh = blocks human Mdm2 ubiquitin ligase activity; AID 1230; cell-based MDM2 ubiquitination luciferase reporter, 2 h; 0 = plate control, 100 = twice control, blank-subtracted; signal enhancement, % at 5 µM; hit rate 0.11% among 210,000; Q00987;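 active = signal enhancement of 30% or more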;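 also: luminescence tracks abundance of the self-degrading MDM2-luciferase fusion protein; higher signal means inhibition of MDM2 E3 ligase activity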
# Target sequence (Q00987 whole entry, looked up, the tested form may be a part): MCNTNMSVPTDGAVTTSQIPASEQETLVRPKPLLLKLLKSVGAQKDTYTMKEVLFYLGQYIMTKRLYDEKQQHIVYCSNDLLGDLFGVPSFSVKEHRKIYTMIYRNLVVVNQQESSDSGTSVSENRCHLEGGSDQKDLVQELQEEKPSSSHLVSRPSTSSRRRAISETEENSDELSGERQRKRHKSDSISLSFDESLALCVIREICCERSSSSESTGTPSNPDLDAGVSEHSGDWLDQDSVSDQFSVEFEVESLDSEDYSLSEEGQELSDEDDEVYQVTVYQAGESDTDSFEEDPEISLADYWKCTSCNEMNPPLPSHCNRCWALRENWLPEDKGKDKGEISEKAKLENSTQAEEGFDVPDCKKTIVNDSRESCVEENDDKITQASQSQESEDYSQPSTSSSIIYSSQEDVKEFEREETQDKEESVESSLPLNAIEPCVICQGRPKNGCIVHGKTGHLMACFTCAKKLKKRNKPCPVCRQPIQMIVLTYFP
#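 System: stable MDM2–luciferase fusion reporter cells / Input: 2000 cells seeded into each well / Schedule: 4 h settle plus 2 h compound, 37 °C / Compound: single-point 5 µM / Buffer or medium: cells held in DMEM / Benchmarks: control and blank well means / Evaluation: percent signal gain over controls, blank-subtracted / Measured by: luciferase luminescence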
# Yeast life ext = yeast lifespan extension. hit rate 0.68% among 130,000. AID 775. inhibition of the nicotinamide effect, % at 10 µM. S. cerevisiae growth with nicotinamide, OD615; deaD strain in restrictive glucose medium;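 active = inhibition above a set limit, placed 3 SD over the median of all compounds, cut at about 26% in these data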
#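 assay system = DeaD-strain S. cerevisiae | buffer or medium = restrictive glucose medium | reagent = 1.5 mM nicotinamide | compound = 10 µM single point, 0.25% DMSO | incubation = 48 h compound exposure at 30 °C, humidified | signal = OD615 measurement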
# RAM inhibit = blocks the yeast RAM network; S. cerevisiae dse1pr::URA3 reporter, 5-FOA growth OD615, 2 d; analog-sensitive cbk1-as2 kinase mutant strain; inhibition, % at 50 µM; hit rate 1.8% among 190,000;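 active = inhibition above a set limit, 3 SD over mean compound inhibition, cut at about 8.4% in these data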;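 also: inhibition rescues growth on 5-FOA so higher OD means more RAM inhibition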
# RAM 5-FOA = restores 5-FOA growth of efflux-deficient yeast | shares compounds with RAM inhibit | 1,200 tested, under 10 active | max inhibition, % | S. cerevisiae efflux-deficient reporter strain, 5-FOA growth OD615, 2 days | AID 1305; call rule not given here
# Numbers stand for hits; – = inactive; · = no result shown.
SMILES,Measles CPE,BB579 growth dn,INS promoter inh,MDM2 E3 inh,Yeast life ext,RAM inhibit,RAM 5-FOA
O=C(O)CSc1nc(-c2ccc(Cl)cc2)nc2c1oc1ccccc12,–,70.5,–,–,–,15.2,–
CN(C)/C=N/c1cnc(C(=O)c2ccc(Cl)cc2)n1C,–,–,–,–,–,–,·
Cc1ccc(-c2[nH]nc3c2C(c2cccnc2)C(C#N)=C(N)O3)cc1 (stereo not drawn),–,–,·,–,–,–,·
FC(F)Sc1ccc(NC(=S)NC(c2ccccc2)c2ccccc2)cc1,·,·,–,–,·,19,–
Cc1cc(C(=O)CSc2ccc(Cl)cc2)cc(C)c1OC(=S)N(C)C,–,–,–,–,–,12,–
COc1cc(/C=C/C(=O)OCC(=O)Nc2ccccc2Sc2ccc(Cl)cc2)ccc1O,–,–,–,–,–,15,–
CC(/C=C1\SC(=S)N(C(C(=O)O)C(C)C)C1=O)=C\c1ccccc1 (stereo not drawn),·,·,–,–,·,18,–
O=c1[nH]c(SCc2ccccc2)nc2[nH]ncc12,·,·,·,–,·,–,·
COc1nc(C)nc(NC(=O)NS(=O)(=O)c2ccc(C)cc2)n1,–,–,–,–,–,–,·
CC1(C)C(C=C(Cl)Cl)C1C(=O)Nc1ccc([N+](=O)[O-])cc1 (stereo not drawn),–,53.6,–,–,–,11.5,–
NS(=O)(=O)c1ccc(NC(=S)NC(=O)c2ccc3c(c2)OCO3)cc1,·,·,·,–,·,–,·
O=C(Oc1ccc2ccc(OC(=O)N3CCCCCC3)cc2c1)N1CCCCCC1,–,–,–,–,–,–,·
C=C(C)C(=O)Nc1cccc(C2=NOC3(C2)C[C@@H](C(N)=O)N(C(=O)c2cc([N+](=O)[O-])cc([N+](=O)[O-])c2C)C3)c1 (stereo partly drawn),·,·,·,–,·,·,·
COc1ccc(CCN2C(=O)c3[nH]nc(-c4ccccc4O)c3C2c2cccc(Cl)c2)cc1 (stereo not drawn),–,–,–,–,–,–,·
CCN(CC)S(=O)(=O)c1cccc(NC(=O)CCSc2ccc(Cl)cc2)c1,–,–,–,–,–,14,–
C(=C\c1ccco1)/c1nc2ccccc2[nH]1,·,·,·,–,·,–,·
Cc1cccc(NC(=O)CCC(=O)OCC(=O)c2ccc(Oc3ccc([N+](=O)[O-])cc3)cc2)c1,–,–,–,·,–,21,–
CC(=O)Nc1ccc(-n2c(C)nc(=O)c(-c3ccccc3)c2C)cc1,–,–,–,–,–,–,·
Cc1ccccc1NS(=O)(=O)c1cc(C(=O)NCCSC2CCCCC2)ccc1C,–,–,·,–,–,12.8,–
O=C1/C(=C/c2cccc(O)c2)SC(=S)N1CC1CCCO1 (stereo not drawn),·,·,·,–,·,·,·
COc1ccc(/C=C2\SC(=S)N(C(Cc3ccccc3)C(=O)O)C2=O)cc1 (stereo not drawn),·,·,·,–,·,34,–
COC(=O)c1ccc(NC(=O)c2cccc(Cl)c2)o1,–,–,–,–,–,–,·
CC(C)C[C@@H](CN(C)N=O)N(C[C@H](Cc1ccccc1)N(CCc1ccccc1)N=O)N=O,·,·,·,·,·,20,–
O=C(O)CCC(=O)Nc1ccccc1C(=O)NCc1ccccc1,–,–,–,–,–,–,·
Cc1ccc2nc(-c3ccc4c(c3)OCCO4)cn2c1,·,·,·,–,·,·,·
SMILES,Measles CPE,BB579 growth dn,INS promoter inh,MDM2 E3 inh,Yeast life ext,RAM inhibit,RAM 5-FOA
O=C(Nc1cc(S(=O)(=O)Nc2ccccc2Cl)ccc1O)c1sc2cc(Cl)ccc2c1Cl,·,·,–,–,·,–,·
COc1ccc(C(=O)OCC(=O)c2ccc(C3CCCCC3)cc2)cc1,–,–,–,–,–,11,–
O=C(/C=C/c1ccc(-c2ccccc2[N+](=O)[O-])o1)c1ccc(Br)cc1,–,–,–,–,–,12,–
COc1cc(C(c2sc3nc(C)nn3c2O)N2CCN(c3ccccc3)CC2)cc(OC)c1OC (stereo not drawn),–,–,·,–,–,16,–
Cc1cc(-c2ccccc2)nc(N2CCC(C(=O)NCC3CCCCC3)CC2)n1,·,·,–,·,·,·,·
COc1ccc(CNC(=O)COC(=O)/C=C/c2cccc(Br)c2)cc1OC,·,·,·,–,·,–,·
Nc1c(C(O)(C(F)(F)F)C(F)(F)F)cc(C(O)(C(F)(F)F)C(F)(F)F)c2ccccc12,–,–,–,–,·,–,·
Cc1ccc(S(=O)(=O)NC(=O)c2cc(C)n(-c3ccc(N(C)C)cc3)c2C)cc1,–,–,·,–,–,–,·
CCOC(=O)c1cc2c(nc1N)CCCC2,·,·,·,–,·,·,·
COc1ccc(CC(=O)n2nc(-c3ccc(Cl)cc3)nc2NCc2ccco2)cc1,–,–,–,–,–,14,–
CCCCCCOc1ccc(NC(=O)CC2C(=O)N(CC)C(=S)N2Cc2ccco2)cc1 (stereo not drawn),–,–,–,–,–,17,–
O=C(O)c1cc(Sc2ccc(Br)cc2)nc2ccccc12,·,·,·,–,·,11.4,–
COc1ccc2c(c1OC)C(=O)OC2CC(=O)O (stereo not drawn),–,–,–,–,–,–,·
CCOC(=O)/C(=N/Nc1ccc(C)cc1)S(=O)(=O)c1ccc(Cl)cc1,–,–,–,–,–,12,–
COc1cccc(N/C(SCc2ccccc2F)=C(/C#N)C(=O)NCc2cccs2)c1,–,–,–,–,–,16,–
COc1nc2ccc(C)cc2cc1-c1noc(-c2ccccc2)n1,–,–,–,–,–,12,–
CC(C)(C)N/C=C(\C#N)S(=O)(=O)c1ccc(Br)cc1,·,·,·,–,·,·,·
CCOC(=O)N1CCC(N(CCN(C)C)C(=S)Nc2cccc(SC)c2)CC1,·,·,–,–,·,33.0,–
CCOc1ccc(CNC(=O)CCc2cn(Cc3ccccc3)c3ccccc23)cc1,–,–,–,·,–,13,–
Cc1ccc2nc3c(c(N)c2c1)CCN3c1ccccc1,–,–,·,–,–,–,·
Cc1nn(CCc2nn[nH]n2)c2nc(-c3ccc(C4CCCCC4)cc3)cc(C(F)(F)F)c12,·,·,·,–,·,15,–
COc1ccccc1CN1C[C@@H]2C[C@@H](c3[nH]c4c(C)cccc4c3C)N3CCC[C@@]23C1=O,·,·,·,–,·,–,·
Cc1ccc(C2=NN(Cc3nnc(-c4ccccc4)o3)C(=O)SC2)cc1,–,–,–,–,–,12.1,–
O=C(C1CC1)N(Cc1ccco1)c1nc(-c2ccccc2)cs1,–,–,–,–,–,12.1,–
CCOC(=O)CSc1nc2ccccc2c(=O)n1C1CCCC1,–,–,–,–,–,13,–
CCN=c1scc(C)n1/N=C/c1ccc(O)c(O)c1O,–,–,–,–,–,–,·
COc1ccc(CNC(=O)c2csc(Cc3ccc(OC)cc3)n2)cc1,–,–,–,–,–,–,·
CCOc1ccc(/C=C2/SC(=S)N(C(C(=O)O)c3ccccc3)C2=O)cc1OCC (stereo not drawn),·,·,·,–,·,13,–
